# Experimental data reported in ChEMBL document CHEMBL1126327, “Synthesis and antihypertensive activity of 3-[(substituted-carbonyl)amino]-2H-1-benzopyrans” (1992).
# Experiments:
# Format in all cases: functional
# Rattus norvegicus [1] = experiment: Oral antihypertensive activity in spontaneously hypertensive rats at a dose of 0.3 mg/kg (po)
# Procedure, shortened: (§1)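 Conscious spontaneously hypertensive rats (Okamoto-derived, 14-24 weeks old; systolic pressure >180 mmHg counted as hypertensive) dosed by oral needle into the esophagus as a solution or suspension in 1% w/v methylcellulose. Systolic pressure was taken by tail-cuff, each reading the mean of at least five recordings, before dosing and at intervals up to 6 h. The maximum fall was recorded.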
# Rattus norvegicus [2] = experiment: Oral antihypertensive activity in spontaneously hypertensive rats at a dose of 10 mg/kg (po); procedure, shortened: as §1
# Rattus norvegicus [3] = experiment: Oral antihypertensive activity in spontaneously hypertensive rats at a dose of 3 mg/kg (po); procedure, shortened: as §1
# Rattus norvegicus [4] = experiment: Oral antihypertensive activity in spontaneously hypertensive rats at a dose of 1 mg/kg (po); procedure, shortened: as §1
# Rattus norvegicus [5] = experiment: Compound was evaluated for oral antihypertensive activity in spontaneously hypertensive rats at a dose of 0.1 mg/kg (po); procedure, shortened: as §1
# Rattus norvegicus [6] = experiment: Compound was evaluated for oral antihypertensive activity in spontaneously hypertensive rats at a dose of 1.0 mg/kg (po); procedure, shortened: as §1
# Rattus norvegicus [7] = experiment: Compound was evaluated for oral antihypertensive activity in spontaneously hypertensive rats at a dose of 1 mg/Kg (po); procedure, shortened: as §1
# Rattus norvegicus [8] = experiment: Compound was evaluated for oral antihypertensive activity in spontaneously hypertensive rats at a dose of 10 mg/Kg (po); procedure, shortened: as §1
# Rattus norvegicus [9] = experiment: Compound was evaluated for oral antihypertensive activity in spontaneously hypertensive rats at a dose of 3 mg/Kg (po); procedure, shortened: as §1
smiles,measurement,setting,value
CC(C)/N=C(\S)N[C@@H]1C(O)c2cc(C#N)ccc2OC1(C)C (some centres not stated),Max fall in blood pressure,Rattus norvegicus [1],-49%
CC1(C)Oc2ccc(C#N)cc2C(O)[C@H]1N1CCCCC1=O (some centres not stated),Max fall in blood pressure,Rattus norvegicus [2],-16%
same,Max fall in blood pressure,Rattus norvegicus [3],-20%
CC1(C)Oc2ccc(C#N)cc2C(N2CCCC2=O)C1O (configuration not stated) [CROMAKALIM],Max fall in blood pressure,Rattus norvegicus [4],-47%
same,Max fall in blood pressure,Rattus norvegicus [1],-39%
same,Max fall in blood pressure,Rattus norvegicus [5],-13%
CC(C)(C)C(=O)N[C@@H]1C(O)c2cc(C#N)ccc2OC1(C)C (some centres not stated),Max fall in blood pressure,Rattus norvegicus [4],-36%
same,Max fall in blood pressure,Rattus norvegicus [1],-30%
CC(=O)N[C@@H]1C(O)c2cc(C#N)ccc2OC1(C)C (some centres not stated),Max fall in blood pressure,Rattus norvegicus [2],-32%
same,Max fall in blood pressure,Rattus norvegicus [3],-14%
CCCNC(=O)N[C@@H]1C(O)c2cc(C#N)ccc2OC1(C)C (some centres not stated),Max fall in blood pressure,Rattus norvegicus [4],-10%
same,Max fall in blood pressure,Rattus norvegicus [3],-32%
CC(C)(C)NC(=O)N[C@@H]1C(O)c2cc(Cl)ccc2OC1(C)C (some centres not stated),Max fall in blood pressure,Rattus norvegicus [1],-16%
same,Max fall in blood pressure,Rattus norvegicus [3],-34%
CC(C)(C)OC(=O)N[C@@H]1Cc2cc(C#N)ccc2OC1(C)C,Max fall in blood pressure,Rattus norvegicus [2],-30%
same,Max fall in blood pressure,Rattus norvegicus [3],-26%
CC1(C)Oc2ccc(C#N)cc2C(O)[C@H]1NC(=O)c1ccccn1 (some centres not stated),Max fall in blood pressure,Rattus norvegicus [4],-18%
same,Max fall in blood pressure,Rattus norvegicus [3],-15%
CC(C)(C)CC(=O)N[C@@H]1C(O)c2cc(C#N)ccc2OC1(C)C (some centres not stated),Max fall in blood pressure,Rattus norvegicus [4],-9%
same,Max fall in blood pressure,Rattus norvegicus [3],-27%
CC(C)C(=O)N[C@@H]1C(O)c2cc(C#N)ccc2OC1(C)C (some centres not stated),Max fall in blood pressure,Rattus norvegicus [1],-39%
same,Max fall in blood pressure,Rattus norvegicus [5],-22%
CC(C)NC(=O)N[C@@H]1C(O)c2cc(C#N)ccc2OC1(C)C (some centres not stated),Max fall in blood pressure,Rattus norvegicus [4],-26%
same,Max fall in blood pressure,Rattus norvegicus [1],-22%
CC(C)(C)NC(=O)N[C@@H]1C(O)c2cc(C(F)(F)F)ccc2OC1(C)C (some centres not stated),Max fall in blood pressure,Rattus norvegicus [4],-31%
CC(C)(C)NC(=O)N[C@@H]1Cc2cc(C#N)ccc2OC1(C)C,Max fall in blood pressure,Rattus norvegicus [1],-27%
CC1(C)Oc2ccc(C#N)cc2C(O)[C@H]1NC(=O)C1CCCCC1 (some centres not stated),Max fall in blood pressure,Rattus norvegicus [4],-11%
same,Max fall in blood pressure,Rattus norvegicus [3],-9%
CC1(C)Oc2ccc(C#N)cc2C(O)[C@H]1NC(=O)c1ccccc1 (some centres not stated),Max fall in blood pressure,Rattus norvegicus [3],-20%
CCNC(=O)N[C@@H]1C(O)c2cc(C#N)ccc2OC1(C)C (some centres not stated),Max fall in blood pressure,Rattus norvegicus [4],-13%
same,Max fall in blood pressure,Rattus norvegicus [3],-18%
CC(C)(C)NC(=O)N[C@@H]1C(O)c2cc(C#N)ccc2OC1(C)C (some centres not stated),Max fall in blood pressure,Rattus norvegicus [1],-40%
same,Max fall in blood pressure,Rattus norvegicus [6],-63%
same,Max fall in blood pressure,Rattus norvegicus [5],-19%
CC(C)(C)OC(=O)N[C@@H]1C(N)c2cc(C#N)ccc2OC1(C)C (some centres not stated),Max fall in blood pressure,Rattus norvegicus [2],-25%
CC(C)(C)OC(=O)N[C@@H]1C(O)c2cc(C#N)ccc2OC1(C)C (some centres not stated),Max fall in blood pressure,Rattus norvegicus [7],-14%
same,Max fall in blood pressure,Rattus norvegicus [8],-49%
same,Max fall in blood pressure,Rattus norvegicus [9],-30%
COC1c2cc(C#N)ccc2OC(C)(C)[C@@H]1NC(=O)OC(C)(C)C (some centres not stated),Max fall in blood pressure,Rattus norvegicus [3],-39%
CC1(C)Oc2ccc(C#N)cc2C(O)[C@H]1NC(=O)NC1CCCCC1 (some centres not stated),Max fall in blood pressure,Rattus norvegicus [3],-14%
CC1(C)Oc2ccc(C#N)cc2C(O)[C@H]1NC(=O)c1ccc(F)cc1 (some centres not stated),Max fall in blood pressure,Rattus norvegicus [4],-22%
same,Max fall in blood pressure,Rattus norvegicus [3],-42%
CN(C)C(=O)N[C@@H]1C(O)c2cc(C#N)ccc2OC1(C)C (some centres not stated),Max fall in blood pressure,Rattus norvegicus [3],-27%
CNC(=O)N[C@@H]1C(O)c2cc(C#N)ccc2OC1(C)C (some centres not stated),Max fall in blood pressure,Rattus norvegicus [2],-24%
same,Max fall in blood pressure,Rattus norvegicus [3],-8%
CC1(C)Oc2ccc(C#N)cc2C(O)[C@H]1NC(=O)c1ccc(F)c(F)c1 (some centres not stated),Max fall in blood pressure,Rattus norvegicus [4],-6%
same,Max fall in blood pressure,Rattus norvegicus [3],-37%
